Experiment [1] deals with T1, Polyunsaturated fatty acid lipoxygenase ALOX15 (Homo sapiens) (UniProt P16050).
T1 sequence (whole entry): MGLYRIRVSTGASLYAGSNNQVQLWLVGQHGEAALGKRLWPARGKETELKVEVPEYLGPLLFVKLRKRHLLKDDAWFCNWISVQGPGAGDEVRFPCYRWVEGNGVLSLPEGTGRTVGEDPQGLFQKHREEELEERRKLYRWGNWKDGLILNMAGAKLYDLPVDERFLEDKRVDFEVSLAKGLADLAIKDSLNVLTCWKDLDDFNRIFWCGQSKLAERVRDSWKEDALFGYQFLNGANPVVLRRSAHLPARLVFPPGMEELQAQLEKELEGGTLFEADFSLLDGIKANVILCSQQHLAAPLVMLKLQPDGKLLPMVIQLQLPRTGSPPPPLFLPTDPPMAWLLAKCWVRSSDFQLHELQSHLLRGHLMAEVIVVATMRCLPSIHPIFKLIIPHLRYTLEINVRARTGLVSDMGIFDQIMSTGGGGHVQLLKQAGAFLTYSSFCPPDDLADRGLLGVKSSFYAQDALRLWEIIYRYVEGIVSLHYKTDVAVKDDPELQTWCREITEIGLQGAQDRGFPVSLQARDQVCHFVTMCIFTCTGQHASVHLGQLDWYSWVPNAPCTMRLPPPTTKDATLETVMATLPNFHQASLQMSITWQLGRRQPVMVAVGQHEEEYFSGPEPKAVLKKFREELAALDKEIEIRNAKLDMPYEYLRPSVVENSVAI
The experiment is described as follows: Activation of wild-type His6-tagged human 15-LOX expressed in Escherichia coli Rosetta DE3 assessed as 15-HpETE formation at 40 uM pre-incubated for 1 min before arachidonic acid substrate addition by cell free assay.

The target in experiment [2] is Prostaglandin G/H synthase 1 (Homo sapiens) (UniProt P23219). Put plainly: Inhibition of COX1 (unknown origin) assessed as reduction in PGG2 to PGH2 conversion by measuring N,N,N',N'-tetramethyl-p-phenylenediamine oxidation at 100 uM by spectrophotometry.
In experiment [3] the target is T1, Polyunsaturated fatty acid lipoxygenase ALOX15 (Homo sapiens). Put plainly: Activation of 15-LOX in human whole blood assessed as increase in 13-HODE production at 100 uM pre-incubated for 20 mins before stimulation with LPS and A23187 for 120 mins by LC-MS/MS method. The format is tissue-based. In a few lines:
(§1)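 Human blood preincubated 20 min at 37 °C with DMSO vehicle or compound in DMSO. LPS added at 100 μg/mL for 24 h at 37 °C, then A23187 at 20 μg/mL final. Samples frozen in liquid nitrogen at time points, lysed by freeze–thaw, with PGB2 internal standard. Analysed by C18 LC-MRM MS, negative ion. Change = control-normalized concentration minus 1, ×100%; 120 min value from AUC.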

For experiment [4], the system named is Blood. Put plainly: Reduction in LTB4 in production in human whole blood at 100 uM pre-incubated for 20 mins before stimulation with LPS and A23187 for 120 mins by LC-MS/MS method. The format is functional. Set-up: scale not given: the % may be the effect or the level left. In a few lines: as §1
For experiment [5], the system named is Blood. The experiment is described as follows: Reduction in TXB2 in production in human whole blood at 100 uM pre-incubated for 20 mins before stimulation with LPS and A23187 for 120 mins by LC-MS/MS method. The format is functional. Set-up: scale not given: the % may be the effect or the level left. In a few lines: as §1
In experiment [6] the target is Prostaglandin G/H synthase 1 (Homo sapiens) (UniProt P23219). Put plainly: Activation of COX1 (unknown origin) assessed as PGG2 to PGH2 conversion by measuring N,N,N',N'-tetramethyl-p-phenylenediamine oxidation at 100 uM by spectrophotometry.
Experiment [7] deals with T2, Prostaglandin G/H synthase 2 (Homo sapiens) (UniProt P35354).
T2 sequence (whole entry): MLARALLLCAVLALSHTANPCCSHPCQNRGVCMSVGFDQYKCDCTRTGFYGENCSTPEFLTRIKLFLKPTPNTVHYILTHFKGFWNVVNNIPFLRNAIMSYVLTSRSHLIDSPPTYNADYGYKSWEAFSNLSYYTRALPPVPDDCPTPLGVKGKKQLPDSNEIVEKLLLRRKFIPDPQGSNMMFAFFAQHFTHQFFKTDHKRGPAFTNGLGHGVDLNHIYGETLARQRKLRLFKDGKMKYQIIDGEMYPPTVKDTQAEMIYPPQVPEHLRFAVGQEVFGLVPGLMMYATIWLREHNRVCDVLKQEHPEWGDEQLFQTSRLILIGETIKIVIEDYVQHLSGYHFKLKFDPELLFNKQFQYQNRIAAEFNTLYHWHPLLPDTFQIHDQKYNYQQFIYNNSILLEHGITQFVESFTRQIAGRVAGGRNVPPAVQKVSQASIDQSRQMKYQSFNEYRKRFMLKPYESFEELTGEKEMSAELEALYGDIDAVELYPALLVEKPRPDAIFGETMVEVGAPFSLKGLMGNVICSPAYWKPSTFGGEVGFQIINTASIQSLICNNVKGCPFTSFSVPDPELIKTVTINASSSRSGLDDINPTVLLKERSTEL
The experiment is described as follows: Activation of COX2 (unknown origin) assessed as PGG2 to PGH2 conversion by measuring N,N,N',N'-tetramethyl-p-phenylenediamine oxidation at 100 uM by spectrophotometry.

For experiment [8], the target named is T1, Polyunsaturated fatty acid lipoxygenase ALOX15 (Homo sapiens). Put plainly: Activation of 15-LOX in human whole blood assessed as 5-HETE production at 100 uM pre-incubated for 20 mins before stimulation with LPS and A23187 for 120 mins in presence of 2 uM 5-LOX inhibitor Zileuton by LC-MS/MS method. The format is tissue-based. In short, it runs like this:
as §1

Experiment [9] shares this target. Put plainly: Activation of 15-LOX in human whole blood assessed as reduction in PGE2 production at 100 uM pre-incubated for 20 mins before stimulation with LPS and A23187 for 120 mins in presence of 2 uM 5-LOX inhibitor Zileuton by LC-MS/MS method. The format is tissue-based. In a few lines: as §1
Experiment [10] has the same target. The experiment is described as follows: Activation of 15-LOX in human whole blood assessed as 15-HETE production at 100 uM pre-incubated for 20 mins before stimulation with LPS and A23187 for 120 mins in presence of 2 uM 5-LOX inhibitor Zileuton by LC-MS/MS method. The format is tissue-based. In a few lines: as §1
The target is the same in experiment [11]. The experiment is described as follows: Activation of 15-LOX in human whole blood assessed as 13-HODE production at 100 uM pre-incubated for 20 mins before stimulation with LPS and A23187 for 120 mins in presence of 2 uM 5-LOX inhibitor Zileuton by LC-MS/MS method. The format is tissue-based. In a few lines:
as §1

Experiment [12] shares this target. Put plainly: Activation of 15-LOX in human whole blood assessed as reduction in 5-HETE production at 100 uM pre-incubated for 20 mins before stimulation with LPS and A23187 for 120 mins in presence of 2 uM […] inhibitor Zileuton by LC-MS/MS method. The format is tissue-based. In short, it runs like this:
as §1

Experiment [13] shares this target. The experiment is described as follows: Activation of 15-LOX in human whole blood assessed as reduction in LTB4 production at 100 uM pre-incubated for 20 mins before stimulation with LPS and A23187 for 120 mins in presence of 2 uM […] inhibitor Zileuton by LC-MS/MS method. The format is tissue-based. In short, it runs like this:
as §1

For experiment [14] the target is unchanged. Put plainly: Activation of 15-LOX in human whole blood assessed as increase in 13-HODE production at 100 uM pre-incubated for 20 mins before stimulation with LPS and A23187 for 120 mins in presence of 2 uM […] inhibitor Zileuton by LC-MS/MS method. The format is tissue-based. In short, it runs like this: as §1

The structures appear in SMILES notation. Calls of active or inactive are those of the source. The calls are words filed in the database; no cut-off is given here.

This is an account of results in ChEMBL document CHEMBL3817796, “Discovery of Novel 15-Lipoxygenase Activators To Shift the Human Arachidonic Acid Metabolic Network toward Inflammation Resolution” (J Med Chem, 2016).

One may read the inhibition as the share of the control response that was lost under treatment.

Sequence of Prostaglandin G/H synthase 1 (Homo sapiens) (P23219 whole entry): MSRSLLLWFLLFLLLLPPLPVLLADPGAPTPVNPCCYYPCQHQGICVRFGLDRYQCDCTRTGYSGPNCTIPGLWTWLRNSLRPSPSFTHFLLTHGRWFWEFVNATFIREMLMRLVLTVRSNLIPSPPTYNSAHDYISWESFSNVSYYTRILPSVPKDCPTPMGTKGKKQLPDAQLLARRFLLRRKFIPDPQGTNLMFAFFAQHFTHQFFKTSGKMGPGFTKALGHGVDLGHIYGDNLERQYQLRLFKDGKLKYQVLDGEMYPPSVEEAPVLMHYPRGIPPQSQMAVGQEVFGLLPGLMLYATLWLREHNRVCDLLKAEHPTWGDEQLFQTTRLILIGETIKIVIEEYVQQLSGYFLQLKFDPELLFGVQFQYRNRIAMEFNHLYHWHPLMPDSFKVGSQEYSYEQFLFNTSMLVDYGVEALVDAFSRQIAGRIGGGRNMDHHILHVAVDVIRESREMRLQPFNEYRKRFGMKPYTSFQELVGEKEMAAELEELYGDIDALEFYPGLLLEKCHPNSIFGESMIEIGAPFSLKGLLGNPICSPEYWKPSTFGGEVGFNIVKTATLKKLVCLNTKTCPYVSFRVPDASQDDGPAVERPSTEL

Take `CN1CCN(CC(=O)N2N=C3/C(=C/c4ccccc4)CCCC3C2c2ccccc2)CC1` (centres undefined): the %max in experiment [1] came out at 85%. Besides, the inhibition in [2] was under 5%. Further, the Activity was 95% in experiment [3]; 52% with Blood [4]; 27% in the experiment with Blood [5]; under 5% in [6]; under 5% in experiment [7]; 59% in experiment [8]. The figures for the Activity in experiment [10] and in experiment [11] were 36% and 67%, respectively. Besides, the outcome in [9], in [12], in experiment [13] and in [14] was Active.
